In brackets after ≈: the same amount, converted by molar mass.
How the values were obtained:
[1] = molecular target: T1, Vascular endothelial growth factor receptor 2 (Homo sapiens, UniProt P35968); experiment: Inhibition of human recombinant VEGFR2 at 10 uM using CAGAGAIETDKEYYTVKD as substrate after 60 mins by Lance method
[2] = Apparent intrinsic clearance in human liver microsomes; assay type: ADME, microsome; conditions: read-out: CLH(app)
CYP2C9 = CYP2C9 (Homo sapiens, UniProt P11712); experiment: Inhibition of CYP2C9 in human liver microsomes at 3 uM; assay type: ADME
[3] = Half life in Wistar Han rat at 1 mg/kg, iv administered as single dose; assay type: ADME, organism-based; conditions: in vivo
[4] = Half life in Beagle dog at 1 mg/kg, iv administered as single dose; assay type: ADME, organism-based, Canis lupus familiaris; conditions: in vivo
[5] = molecular target: Casein kinase I delta/epsilon (Homo sapiens) (UniProt P48730+P49674); experiment: Inhibition of CK1-delta/epsilon in human THP1 cell lysate at 200 nM
Cytochrome P450 2B6 = Cytochrome P450 2B6 (Homo sapiens, UniProt P20813); experiment: Time dependent inhibition of CYP2B6 in human liver microsomes at 100 uM; assay type: ADME
Procedure, shortened: (§1)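 Time-dependent inhibition assessed in pooled human liver microsomes with probe substrates, test compound at 100 μM.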

[6] = Half life in Beagle dog at 5 mg/kg, po administered as single dose; assay type: ADME, organism-based, Canis lupus familiaris; conditions: in vivo
[7] = Volume of distribution at steady state in Wistar Han rat at 1 mg/kg, iv administered as single dose; assay type: ADME, organism-based; conditions: in vivo, read-out: Vdss
Procedure, shortened: (§2)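 Single-dose pharmacokinetic study in male animals, with iv and separate oral administration. Steady-state volume of distribution was derived from plasma concentrations after the iv dose.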

[8] = molecular target: Interleukin-1 receptor-associated kinase 1 (Homo sapiens) (UniProt P51617); experiment: Inhibition of recombinant human GST-tagged IRAK1 expressed in baculovirus at 200 nM
[9] = Solubility of compound in phosphate buffer at pH 6.7; assay type: physicochemical
Procedure, shortened: (§3)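 Solubility of crystalline material measured in phosphate-buffered saline pH 6.7, unbuffered water pH 8.1 and simulated fasted-state intestinal fluid pH 6.5, reported in μg/mL.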

[10] = Solubility of compound in simulated fasted state intestinal fluid at pH 6.5; assay type: physicochemical; procedure, shortened: as §3
Cytochrome P450 2C19 = Cytochrome P450 2C19 (Homo sapiens, UniProt P33261); experiment: Time dependent inhibition of CYP2C19 in human liver microsomes at 100 uM; assay type: ADME; procedure, shortened: as §1
[11] = molecular target: Phosphatidylinositol 5-phosphate 4-kinase type-2 gamma (Homo sapiens) (UniProt Q8TBX8); experiment: Inhibition of PIPK2C in human THP1 cell lysate at 200 nM
[12] = molecular target: Leucine-rich repeat serine/threonine-protein kinase 2 (Homo sapiens) (UniProt Q5S007); experiment: Inhibition of recombinant human GST-tagged LRRK2 expressed in baculovirus at 200 nM
[13] = molecular target: T2, Interleukin-1 receptor-associated kinase 4 (Homo sapiens) (UniProt Q9NWZ3); experiment: Inhibition of recombinant human full length His-tagged IRAK4 expressed in baculovirus at 200 nM
T2 sequence (whole entry): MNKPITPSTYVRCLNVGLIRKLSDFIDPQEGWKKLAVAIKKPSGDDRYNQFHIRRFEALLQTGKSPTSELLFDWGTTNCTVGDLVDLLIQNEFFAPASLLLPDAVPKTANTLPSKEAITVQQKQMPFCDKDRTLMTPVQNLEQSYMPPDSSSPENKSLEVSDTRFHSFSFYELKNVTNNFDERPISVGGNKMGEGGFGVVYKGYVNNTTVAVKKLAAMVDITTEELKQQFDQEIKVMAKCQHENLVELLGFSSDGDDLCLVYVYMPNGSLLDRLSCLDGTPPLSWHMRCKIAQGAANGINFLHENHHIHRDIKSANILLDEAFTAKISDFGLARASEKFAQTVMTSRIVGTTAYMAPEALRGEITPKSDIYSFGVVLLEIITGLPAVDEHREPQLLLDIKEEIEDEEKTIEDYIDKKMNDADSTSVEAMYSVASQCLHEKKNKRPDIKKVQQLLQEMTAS

CYP2C8 = CYP2C8 (Homo sapiens, UniProt P10632); experiment: Inhibition of CYP2C8 in human liver microsomes at 3 uM; assay type: ADME
[14] = Volume of distribution at steady state in Beagle dog at 1 mg/kg, iv administered as single dose; assay type: ADME, organism-based, Canis lupus familiaris; conditions: in vivo, read-out: Vdss; procedure, shortened: as §2
[15] = Half life in cynomolgus monkey at 1 mg/kg, iv administered as single dose; assay type: ADME, organism-based, Macaca fascicularis; conditions: in vivo
[16] = Oral bioavailability in Wistar Han rat at 5 mg/kg administered as single dose; assay type: ADME, organism-based; conditions: in vivo
[17] = Volume of distribution at steady state in cynomolgus monkey at 1 mg/kg, iv administered as single dose; assay type: ADME, organism-based, Macaca fascicularis; conditions: in vivo, read-out: Vdss; procedure, shortened: as §2
[18] = Oral bioavailability in cynomolgus monkey at 5 mg/kg administered as single dose; assay type: ADME, organism-based, Macaca fascicularis; conditions: in vivo
Plasma [19] = experiment: Free plasma concentration in Sprague-Dawley rat LPS model at 0.3 mg/kg, po after 2.5 hrs; assay type: ADME, organism-based; conditions: in vivo
Procedure, shortened: (§4)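 Male Sprague−Dawley rats, 6−8 weeks old, n = 6−9 per group. Dosed orally at 0.3, 1, 3 or 30 mg/kg in 0.5% methylcellulose/2% Tween 80 in water. Ultrapure LPS 0.01 mg/kg iv given 1 h after dosing. Plasma exposure taken 2.5 h after oral dosing and reported as free concentration using fraction unbound in rat plasma.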

[20] = Half life in cynomolgus monkey at 5 mg/kg, po administered as single dose; assay type: ADME, organism-based, Macaca fascicularis; conditions: in vivo
Rattus norvegicus [21] = experiment: Inhibition of LPS induced TNFalpha secretion in Sprague-Dawley rat assessed as decrease in TNFalpha level in serum at 30 mg/kg, po pretreated for 1 hr followed by LPS challenge measured after 1.5 hrs relative to control; assay type: functional
Procedure, shortened: (§5)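 Male Sprague-Dawley rats, 6-8 weeks old, n = 6-9 per group. Test article was given orally at 0.3, 1, 3 or 30 mg/kg as a solution or suspension in 0.5% methylcellulose and 2% Tween 80 in water; controls received vehicle alone. Ultrapure LPS (0.01 mg/kg) was given iv 1 h later. Blood was drawn 1.5 h after challenge, and serum TNF was measured by MSD.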

[22] = Fraction unbound in rat plasma; assay type: ADME, cell-free
Procedure, shortened: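 Fraction unbound in plasma measured by equilibrium dialysis.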

Rattus norvegicus [23] = experiment: Inhibition of LPS induced TNFalpha secretion in po dosed Sprague-Dawley rat assessed as decrease in TNFalpha level in serum pretreated for 1 hr followed by LPS challenge measured after 1.5 hrs relative to control; assay type: functional, organism-based; procedure, shortened: as §5
Rattus norvegicus [24] = experiment: Inhibition of LPS induced TNFalpha secretion in Sprague-Dawley rat assessed as decrease in TNFalpha level in serum at 1 mg/kg, po pretreated for 1 hr followed by LPS challenge measured after 1.5 hrs relative to control; assay type: functional; procedure, shortened: as §5
Cytochrome P450 1A2 = Cytochrome P450 1A2 (Homo sapiens, UniProt P05177); experiment: Time dependent inhibition of CYP1A2 in human liver microsomes at 100 uM; assay type: ADME; procedure, shortened: as §1
Plasma [25] = experiment: Free plasma concentration in Sprague-Dawley rat LPS model at 3 mg/kg, po after 2.5 hrs; assay type: ADME, organism-based; conditions: in vivo; procedure, shortened: as §4
[26] = molecular target: T1, Vascular endothelial growth factor receptor 2; experiment: Inhibition of human recombinant VEGFR2 using CAGAGAIETDKEYYTVKD as substrate after 60 mins by Lance method
Rattus norvegicus [27] = experiment: Inhibition of LPS induced TNFalpha secretion in Sprague-Dawley rat assessed as decrease in TNFalpha level in serum at 3 mg/kg, po pretreated for 1 hr followed by LPS challenge measured after 1.5 hrs relative to control; assay type: functional; procedure, shortened: as §5

T1 sequence (P35968 whole entry): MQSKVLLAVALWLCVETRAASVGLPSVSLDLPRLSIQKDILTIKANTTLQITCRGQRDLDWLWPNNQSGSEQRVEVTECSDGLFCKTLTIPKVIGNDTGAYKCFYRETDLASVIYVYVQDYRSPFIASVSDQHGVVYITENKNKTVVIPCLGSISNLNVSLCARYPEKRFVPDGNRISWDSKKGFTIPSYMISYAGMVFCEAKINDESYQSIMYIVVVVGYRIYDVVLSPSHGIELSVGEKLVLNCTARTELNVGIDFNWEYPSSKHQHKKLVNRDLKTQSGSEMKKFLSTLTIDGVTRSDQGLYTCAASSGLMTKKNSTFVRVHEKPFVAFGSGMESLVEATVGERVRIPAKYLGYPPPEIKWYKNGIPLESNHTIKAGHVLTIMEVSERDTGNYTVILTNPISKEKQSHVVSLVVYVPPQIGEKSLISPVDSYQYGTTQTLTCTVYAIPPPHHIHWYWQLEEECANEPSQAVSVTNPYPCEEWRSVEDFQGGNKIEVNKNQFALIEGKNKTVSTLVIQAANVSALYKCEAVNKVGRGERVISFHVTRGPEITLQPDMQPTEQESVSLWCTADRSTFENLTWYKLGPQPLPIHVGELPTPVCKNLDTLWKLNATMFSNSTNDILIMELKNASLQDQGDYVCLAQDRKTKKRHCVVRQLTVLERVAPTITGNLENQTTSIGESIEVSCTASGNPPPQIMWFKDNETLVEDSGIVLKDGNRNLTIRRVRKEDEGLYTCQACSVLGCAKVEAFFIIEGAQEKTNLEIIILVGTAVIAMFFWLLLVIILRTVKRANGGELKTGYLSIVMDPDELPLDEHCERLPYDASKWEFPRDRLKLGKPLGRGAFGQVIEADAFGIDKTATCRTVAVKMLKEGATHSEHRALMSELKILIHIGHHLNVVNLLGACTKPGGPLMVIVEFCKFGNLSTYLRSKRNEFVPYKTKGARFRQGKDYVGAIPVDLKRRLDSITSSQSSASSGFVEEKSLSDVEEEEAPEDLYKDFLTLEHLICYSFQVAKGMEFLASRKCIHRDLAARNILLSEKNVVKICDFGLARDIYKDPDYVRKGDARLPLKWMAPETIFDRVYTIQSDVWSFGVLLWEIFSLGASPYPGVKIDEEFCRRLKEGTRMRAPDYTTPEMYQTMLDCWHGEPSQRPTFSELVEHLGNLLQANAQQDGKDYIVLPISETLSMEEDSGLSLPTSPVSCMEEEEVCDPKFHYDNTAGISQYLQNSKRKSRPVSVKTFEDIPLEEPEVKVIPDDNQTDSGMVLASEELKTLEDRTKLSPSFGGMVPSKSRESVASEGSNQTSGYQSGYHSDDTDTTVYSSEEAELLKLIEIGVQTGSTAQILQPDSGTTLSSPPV
Sequence of Cytochrome P450 1A2 (P05177 whole entry): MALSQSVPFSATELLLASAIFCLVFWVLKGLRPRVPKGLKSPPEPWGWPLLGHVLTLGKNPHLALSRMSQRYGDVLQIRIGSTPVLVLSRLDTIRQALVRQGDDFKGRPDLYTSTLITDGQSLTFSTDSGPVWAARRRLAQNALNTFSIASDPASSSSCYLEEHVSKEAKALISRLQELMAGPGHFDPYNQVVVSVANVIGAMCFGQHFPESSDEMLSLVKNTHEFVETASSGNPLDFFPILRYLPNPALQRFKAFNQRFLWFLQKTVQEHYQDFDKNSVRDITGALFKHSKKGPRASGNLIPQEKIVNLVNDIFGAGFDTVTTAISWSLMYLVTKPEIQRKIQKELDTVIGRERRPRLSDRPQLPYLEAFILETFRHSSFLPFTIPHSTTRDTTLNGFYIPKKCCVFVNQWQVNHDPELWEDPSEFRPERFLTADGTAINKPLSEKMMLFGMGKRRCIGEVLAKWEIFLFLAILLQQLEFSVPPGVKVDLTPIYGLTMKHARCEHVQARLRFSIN
Sequence of Casein kinase I delta/epsilon (Homo sapiens) (P48730 whole entry, looked up): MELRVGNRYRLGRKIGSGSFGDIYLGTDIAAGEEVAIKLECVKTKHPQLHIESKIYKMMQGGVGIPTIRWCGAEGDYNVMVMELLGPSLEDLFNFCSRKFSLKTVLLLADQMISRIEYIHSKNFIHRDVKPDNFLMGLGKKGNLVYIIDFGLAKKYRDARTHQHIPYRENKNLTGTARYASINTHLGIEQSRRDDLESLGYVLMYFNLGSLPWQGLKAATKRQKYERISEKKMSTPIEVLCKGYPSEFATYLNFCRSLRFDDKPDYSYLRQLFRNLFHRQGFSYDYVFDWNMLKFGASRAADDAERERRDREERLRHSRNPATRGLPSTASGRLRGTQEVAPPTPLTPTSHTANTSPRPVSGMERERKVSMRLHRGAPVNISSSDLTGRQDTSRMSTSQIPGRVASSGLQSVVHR
Sequence of Casein kinase I delta/epsilon (Homo sapiens) (P49674 whole entry, looked up): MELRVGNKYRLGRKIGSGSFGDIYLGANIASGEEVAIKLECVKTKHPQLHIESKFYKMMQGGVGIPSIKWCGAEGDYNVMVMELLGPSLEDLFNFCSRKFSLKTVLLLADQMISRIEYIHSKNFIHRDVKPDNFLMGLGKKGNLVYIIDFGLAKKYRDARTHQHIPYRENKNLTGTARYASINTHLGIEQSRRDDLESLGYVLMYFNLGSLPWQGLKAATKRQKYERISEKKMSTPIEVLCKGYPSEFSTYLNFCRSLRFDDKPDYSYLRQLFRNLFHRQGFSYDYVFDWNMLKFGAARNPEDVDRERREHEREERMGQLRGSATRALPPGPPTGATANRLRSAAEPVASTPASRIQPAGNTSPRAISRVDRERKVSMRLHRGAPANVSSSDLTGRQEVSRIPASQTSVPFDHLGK
Sequence of Cytochrome P450 2C19 (P33261 whole entry): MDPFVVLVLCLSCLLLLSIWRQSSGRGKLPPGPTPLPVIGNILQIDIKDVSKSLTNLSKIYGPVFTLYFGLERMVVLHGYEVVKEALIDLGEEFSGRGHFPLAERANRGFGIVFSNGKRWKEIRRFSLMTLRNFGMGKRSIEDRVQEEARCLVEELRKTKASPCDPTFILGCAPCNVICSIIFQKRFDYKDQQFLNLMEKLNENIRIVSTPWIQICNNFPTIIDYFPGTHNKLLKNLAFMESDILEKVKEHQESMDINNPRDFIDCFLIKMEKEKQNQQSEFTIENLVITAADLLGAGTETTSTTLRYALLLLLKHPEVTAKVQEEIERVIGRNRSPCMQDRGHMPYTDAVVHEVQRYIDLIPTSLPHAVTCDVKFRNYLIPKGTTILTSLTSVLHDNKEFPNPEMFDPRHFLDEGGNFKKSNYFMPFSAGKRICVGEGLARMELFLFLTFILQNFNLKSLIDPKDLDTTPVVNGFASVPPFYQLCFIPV
Sequence of Interleukin-1 receptor-associated kinase 1 (Homo sapiens) (P51617 whole entry, looked up): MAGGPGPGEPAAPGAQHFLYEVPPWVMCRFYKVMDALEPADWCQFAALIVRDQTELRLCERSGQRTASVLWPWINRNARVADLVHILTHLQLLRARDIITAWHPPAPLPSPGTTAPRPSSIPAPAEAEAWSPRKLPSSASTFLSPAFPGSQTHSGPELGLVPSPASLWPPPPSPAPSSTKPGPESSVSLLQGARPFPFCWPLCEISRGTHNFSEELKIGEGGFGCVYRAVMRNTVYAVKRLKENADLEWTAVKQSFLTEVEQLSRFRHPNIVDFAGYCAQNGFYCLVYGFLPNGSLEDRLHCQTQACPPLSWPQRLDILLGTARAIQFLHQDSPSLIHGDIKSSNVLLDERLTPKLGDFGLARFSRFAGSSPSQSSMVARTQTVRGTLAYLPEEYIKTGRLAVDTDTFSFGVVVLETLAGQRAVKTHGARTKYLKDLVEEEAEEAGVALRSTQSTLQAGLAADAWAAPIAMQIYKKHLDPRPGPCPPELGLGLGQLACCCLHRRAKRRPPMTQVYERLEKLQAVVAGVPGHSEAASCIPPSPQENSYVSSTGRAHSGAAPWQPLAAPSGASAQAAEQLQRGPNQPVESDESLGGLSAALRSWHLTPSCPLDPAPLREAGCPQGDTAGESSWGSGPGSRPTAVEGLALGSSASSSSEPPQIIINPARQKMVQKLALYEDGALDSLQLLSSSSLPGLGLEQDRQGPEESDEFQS
Sequence of CYP2C9 (P11712 whole entry): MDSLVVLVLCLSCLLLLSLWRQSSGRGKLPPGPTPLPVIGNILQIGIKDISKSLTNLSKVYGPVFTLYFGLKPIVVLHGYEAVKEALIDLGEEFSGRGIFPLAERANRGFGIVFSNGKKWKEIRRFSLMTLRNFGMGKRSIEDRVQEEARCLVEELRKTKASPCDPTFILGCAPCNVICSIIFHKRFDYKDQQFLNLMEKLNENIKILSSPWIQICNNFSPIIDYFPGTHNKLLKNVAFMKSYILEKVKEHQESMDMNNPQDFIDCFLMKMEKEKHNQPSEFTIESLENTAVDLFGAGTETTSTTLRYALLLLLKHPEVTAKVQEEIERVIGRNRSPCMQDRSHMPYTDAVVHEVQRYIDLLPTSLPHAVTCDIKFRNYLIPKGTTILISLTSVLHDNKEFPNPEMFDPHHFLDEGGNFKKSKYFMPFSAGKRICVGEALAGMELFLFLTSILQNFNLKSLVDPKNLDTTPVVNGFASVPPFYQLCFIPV
Sequence of CYP2C8 (P10632 whole entry): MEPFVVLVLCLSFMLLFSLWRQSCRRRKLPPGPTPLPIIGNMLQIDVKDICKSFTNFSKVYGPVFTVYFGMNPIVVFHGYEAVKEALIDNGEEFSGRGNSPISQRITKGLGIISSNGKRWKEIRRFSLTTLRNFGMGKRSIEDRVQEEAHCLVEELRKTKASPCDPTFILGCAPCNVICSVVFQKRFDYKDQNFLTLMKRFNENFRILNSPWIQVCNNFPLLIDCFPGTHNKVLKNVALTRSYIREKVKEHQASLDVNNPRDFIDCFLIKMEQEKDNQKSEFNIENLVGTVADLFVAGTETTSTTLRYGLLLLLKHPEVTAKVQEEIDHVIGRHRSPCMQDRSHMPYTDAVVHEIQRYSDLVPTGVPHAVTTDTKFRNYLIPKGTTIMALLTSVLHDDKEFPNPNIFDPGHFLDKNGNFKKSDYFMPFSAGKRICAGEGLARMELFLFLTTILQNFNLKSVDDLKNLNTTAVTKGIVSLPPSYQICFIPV

For CC[C@@H]1[C@H](F)C(=O)N[C@@H]1COc1nccc2cc(C(N)=O)c(OC)cc12 [ZIMLOVISERTIB], the inhibition [1] was > 50%, the microsomal CLint [2] was 25 µL/min/mg and the inhibition at 3 µM (CYP2C9) was < 5%. For the same compound, the half-life [3] was 0.6 h, the half-life [4] was 1.1 h and the inhibition [5] was > 50%. The TDI (Cytochrome P450 2B6) was “Not Active”, the half-life [6] was 4 h and the Vd [7] was 1.8 L/kg. The inhibition [8] was > 70%, the solubility [9] was 57 µg/mL (≈ 158 µM) and the solubility [10] was 62 µg/mL (≈ 172 µM). For the same compound, the TDI (Cytochrome P450 2C19) was “Not Active”, the inhibition [11] was > 50% and the inhibition [12] was > 70%. The inhibition [13] was 100%, the inhibition at 3 µM (CYP2C8) was < 5% and the Vd [14] was 0.77 L/kg. The half-life [15] was 1.7 h, the bioavailability [16] was 34 to 50% and the Vd [17] was 0.95 L/kg. For the same compound, the bioavailability [18] was 6.9%, the “Cp(f)” value (Plasma [19]) was 2.1 nM and the half-life [20] was 6.2 h. The inhibition in vivo at 30 mg/kg (Rattus norvegicus [21]) was 87%, the fraction unbound [22] was 0.3 and the inhibition (Rattus norvegicus [23]) was “Dose-dependent effect”. For the same compound, the inhibition in vivo at 1 mg/kg (Rattus norvegicus [24]) was 52%, the TDI (Cytochrome P450 1A2) was “Not Active” and the “Cp(f)” value (Plasma [25]) was 19 nM. For the same compound, the IC50 [26] was 5.33 µM and the inhibition in vivo at 3 mg/kg (Rattus norvegicus [27]) was 60%.
